Among the data in ChEMBL document CHEMBL1159337, “Antitumor agents. 221.1 buceracidins A and B, two new flavanones from Bucida buceras” (J Nat Prod, 2003) are IC50 and inhibition values, retold here.

Values after ≈ are worked out from the molar mass of the structure shown. A value given as a limit tells only on which side of the number the result lay.

In assay [1] the test system is KB. Briefly: Cytotoxicity against human KB cells after 3 days by SRB assay. Format: functional, cell-based. Conditions: 72 h. Put shortly:
(§1)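 Stock cultures were kept in RPMI-1640 with 25 mM HEPES, 0.25% sodium bicarbonate, 10% FBS and 100 µg/mL kanamycin. Freshly trypsinized cells were seeded at 1500-7500 per well with compounds diluted from DMSO stock and cultured 3 days. Cells were fixed with cold 50% TCA, stained with 0.4% SRB, and the solubilized dye was read at 562 nm. IC50 was the concentration giving a 50% absorbance reduction versus untreated cells.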

Assay [2] is described as follows: Cytotoxicity against human KBVIN cells after 3 days by SRB assay. Conditions: 72 h. Format: functional, cell-based. The procedure, abridged: as §1
Background: In SRB staining, fixed cells bind dye roughly in proportion to their protein.

A further assay concerns A549. Description: Cytotoxicity against human A549 cells after 3 days by SRB assay. Format: functional, cell-based. Conditions: A549, 72 h. Put shortly: as §1
The subject of the next assay is 1A9. Description: Cytotoxicity against human 1A9 cells after 3 days by SRB assay. Format: functional, cell-based. Conditions: 1A9, 72 h. Put shortly: as §1
The next assay relates to HCT-8. Briefly: Cytotoxicity against human HCT8 cells after 3 days by SRB assay. Format: functional, cell-based. As to conditions: HCT-8, 72 h. Put shortly:
as §1

The test system of a further assay is MCF7. Briefly: Cytotoxicity against human MCF7 cells after 3 days by SRB assay. As to conditions: MCF7, 72 h. Format: functional, cell-based. The procedure, abridged:
as §1

The test system of a further assay is PC-3. Briefly: Cytotoxicity against human PC3 cells after 3 days by SRB assay. Format: functional, cell-based. Conditions: PC-3, 72 h. The procedure, abridged:
as §1

The nature of assay [3]: Cytotoxicity against human U87MG cells after 3 days by SRB assay. Format: functional, cell-based, U-87MG ATCC. As to conditions: U-87 MG, 72 h. Put shortly:
as §1

The test system of another assay is SK-MEL-2. Briefly: Cytotoxicity against human SK-MEL-2 cells after 3 days by SRB assay. Format: functional, cell-based. As to conditions: SK-MEL-2, 72 h. Put shortly: as §1
The subject of assay [4] is KB. Description: Cytotoxicity against human KB cells at 10 ug/ml after 3 days by SRB assay. Format: functional. As to conditions: 72 h.

Turning to `CC(C)=CCc1c2c(c(O)c3c1O[C@H](c1ccccc1O)[C@@H](O)C3=O)C=CC(C)(C)O2`, the IC50 (usually the concentration that inhibits the measured activity by half) amounted to 16.5 mg/L (≈ 39.1 µM) in the assay on KB [1]; 13.3 mg/L (≈ 31.5 µM) in assay [2]; 13.5 mg/L (≈ 32 µM) in the assay with A549; 15 mg/L (≈ 35.5 µM) in the assay with 1A9; 12.1 mg/L (≈ 28.6 µM) in the assay with HCT-8; 12.8 mg/L (≈ 30.3 µM) with MCF7. Also, the IC50 stood at 15.4 mg/L (≈ 36.5 µM) with PC-3, 14.8 mg/L (≈ 35 µM) in assay [3] and 14.8 mg/L (≈ 35 µM) with SK-MEL-2.

Consider `CO[C@H]1C(=O)c2c(cc3c(c2O)C=CC(C)(C)O3)O[C@@H]1c1ccccc1O` [BUCERACIDIN A], for which the concentration for half-maximal inhibition (IC50) with KB [1] was over 10 mg/L; in assay [2] it was 15 mg/L (≈ 40.7 µM); in the assay on A549, 14.1 mg/L (≈ 38.3 µM); in the assay with 1A9, 14.9 mg/L (≈ 40.4 µM); in the assay with HCT-8, 15.5 mg/L (≈ 42.1 µM); in the assay with MCF7, 13.6 mg/L (≈ 36.9 µM). Further, the IC50 with PC-3 worked out at 16.3 mg/L (≈ 44.2 µM); in assay [3], 16.1 mg/L (≈ 43.7 µM); in the assay with SK-MEL-2 it was 15.6 mg/L (≈ 42.3 µM). Testing at 10 µg/mL with KB [4] gave an inhibition of 31%.

`CC(C)=CCc1c2c(c(O)c3c1O[C@H](c1ccccc1)[C@@H](O)C3=O)C=CC(C)(C)O2` [MUNDULINOL]: the half-maximal inhibitory concentration (IC50) in the assay on KB [1] stood at 8.5 mg/L (≈ 20.9 µM); in assay [2], 7.5 mg/L (≈ 18.5 µM); with A549, 7.5 mg/L (≈ 18.5 µM); in the assay on 1A9, 8.2 mg/L (≈ 20.2 µM); in the assay with HCT-8, 7 mg/L (≈ 17.2 µM); in the assay on MCF7, 7.5 mg/L (≈ 18.5 µM). The IC50 with PC-3 stood at 9.3 mg/L (≈ 22.9 µM); in assay [3], 13 mg/L (≈ 32 µM); in the assay on SK-MEL-2 it was 8.5 mg/L (≈ 20.9 µM).

Consider `CC(C)=CCc1c2c(c(O)c3c1O[C@H](c1ccccc1O)CC3=O)C=CC(C)(C)O2` [MINIMIFLORIN], for which the IC50 with KB [1] was 7.3 mg/L (≈ 18 µM); in assay [2] it was 7.7 mg/L (≈ 18.9 µM); in the assay on A549 it was 8 mg/L (≈ 19.7 µM); in the assay on 1A9, 7.6 mg/L (≈ 18.7 µM); with HCT-8, 7.2 mg/L (≈ 17.7 µM); in the assay with MCF7, 7.5 mg/L (≈ 18.5 µM). Further, the results for the IC50 (in the assay on PC-3; in assay [3]; with SK-MEL-2) were 9.8 mg/L (≈ 24.1 µM), 11 mg/L (≈ 27.1 µM) and 9 mg/L (≈ 22.1 µM), respectively.

For `CC1(C)C=Cc2c(cc3c(c2O)C(=O)C[C@@H](c2ccccc2O)O3)O1` [BUCERACIDIN B], the IC50 in the assay on KB [1] was 9.5 mg/L (≈ 28.1 µM); in [2] it was 9.5 mg/L (≈ 28.1 µM); with A549, 9.9 mg/L (≈ 29.3 µM); in the assay on 1A9, 11.5 mg/L (≈ 34 µM); in the assay with HCT-8, 12.8 mg/L (≈ 37.8 µM); with MCF7, 9.3 mg/L (≈ 27.5 µM). The IC50 in the assay with PC-3 was 13 mg/L (≈ 38.4 µM); in assay [3] it was 14.2 mg/L (≈ 42 µM); in the assay on SK-MEL-2 it was 14 mg/L (≈ 41.4 µM).

As to `CO[C@H]1C(=O)c2c(O)c3c(c(CC=C(C)C)c2O[C@@H]1c1ccccc1O)OC(C)(C)C=C3`, the IC50 in the assay with KB [1] stood at 6.5 mg/L (≈ 14.9 µM); in [2] it was 7 mg/L (≈ 16 µM); in the assay on A549 it was 7.6 mg/L (≈ 17.4 µM); with 1A9 it was 7.8 mg/L (≈ 17.9 µM); with HCT-8 it was 7.2 mg/L (≈ 16.5 µM); in the assay with MCF7, 7 mg/L (≈ 16 µM). Moreover, the IC50 with PC-3 came out at 8.4 mg/L (≈ 19.2 µM); in assay [3], 8.6 mg/L (≈ 19.7 µM); with SK-MEL-2, 7.8 mg/L (≈ 17.9 µM).
